# According to ChEMBL document CHEMBL3232871, “Synthesis and structure-activity analysis of diphenylpyrazolodiazene inhibitors of the HIV-1 Nef virulence factor” (Bioorg Med Chem Lett, 2014):
# The source made the active and inactive calls. The rule behind the calls is not given here.
# Experiments:
# [1] = test system: TZM-bl; test: Inhibition of HIV protein Nef in TZM-bl cells assessed decrease in HIV infectivity at 3 uM after 48 hrs by TZM-bl HIV infectivity assay; type: cell-based; conditions: Human immunodeficiency virus
# In short: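 TZM-bl reporter cells (HIV-1 LTR-driven luciferase) received compound at 3 μM and were then infected with wild-type HIV-1 NL4-3. Luciferase was read 48 h later. Signal from cells infected with Nef-defective HIV was subtracted, and values are mean percent of untreated-cell control ± SEM.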
# [2] = Cytotoxicity against human TZM-bl cells by Cell Titer Blue cell viability assay; type: cell-based
# In short: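 Viability of TZM-bl reporter cells was measured by Cell Titer Blue at the same compound concentration used in the HIV-1 infectivity assay (3 μM).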
SMILES,Nef inhibition activity call (active/inactive) [1],Activity [2]
Oc1[nH]nc(-c2ccccc2)c1/N=N/c1ccccc1,inactive,Non-toxic
NC(=O)n1nc(-c2ccc(F)cc2)c(/N=N/c2cccnc2)c1O,–,Non-toxic
NC(=S)n1nc(-c2ccc([N+](=O)[O-])cc2)c(/N=N/c2cncc(Cl)c2)c1O,Active,Non-toxic
NC(=S)n1nc(-c2ccc([N+](=O)[O-])cc2)c(/N=N/c2ccc(F)cc2)c1O,–,Non-toxic
COc1cccc(/N=N/c2c(-c3ccc([N+](=O)[O-])cc3)nn(C(N)=S)c2O)c1,inactive,Non-toxic
NC(=O)n1nc(-c2ccc(F)cc2)c(/N=N/c2cncc(Cl)c2)c1O,–,Non-toxic
NC(=S)n1nc(-c2ccc([N+](=O)[O-])cc2)c(/N=N/c2cccc(F)c2)c1O,–,Non-toxic
NC(=O)n1nc(-c2ccc([N+](=O)[O-])cc2)c(/N=N/c2cccc(Cl)c2)c1O,inactive,Non-toxic
NC(=S)n1nc(-c2ccccc2)c(/N=N/c2cccc(Cl)c2)c1O,inactive,Non-toxic
Oc1[nH]nc(-c2ccc(F)cc2)c1/N=N/c1cccnc1,–,Non-toxic
NC(=S)n1nc(-c2ccc([N+](=O)[O-])cc2)c(/N=N/c2ccccc2F)c1O,–,Non-toxic
NC(=S)n1nc(-c2ccc([N+](=O)[O-])cc2)c(/N=N/c2ccccc2Cl)c1O,inactive,Non-toxic
Oc1[nH]nc(-c2ccc(F)cc2)c1/N=N/c1cncc(Cl)c1,inactive,Non-toxic
NC(=O)n1nc(-c2ccc(F)cc2)c(/N=N/c2cccc(Cl)c2)c1O,Active,Non-toxic
NC(=O)n1nc(-c2ccc([N+](=O)[O-])cc2)c(/N=N/c2cncc(Cl)c2)c1O,–,Non-toxic
COc1ccc(-c2nn(C(N)=S)c(O)c2/N=N/c2cccc(Cl)c2)cc1,inactive,Non-toxic
NC(=S)n1nc(-c2ccc(C(F)(F)F)cc2)c(/N=N/c2cccc(Cl)c2)c1O,Active,Non-toxic
COc1ccc(/N=N/c2c(-c3ccc([N+](=O)[O-])cc3)n[nH]c2O)cc1,Active,Non-toxic
NC(=S)n1nc(-c2ccc([N+](=O)[O-])cc2)c(/N=N/c2cccc(Cl)c2)c1O,–,Non-toxic
COc1ccccc1/N=N/c1c(-c2ccc([N+](=O)[O-])cc2)nn(C(N)=S)c1O,inactive,Non-toxic
NC(=O)n1nc(-c2ccc([N+](=O)[O-])cc2)c(/N=N/c2cccnc2)c1O,–,Non-toxic
NC(=O)n1nc(-c2ccc([N+](=O)[O-])cc2)c(/N=N/c2ccc(Cl)cc2)c1O,–,Non-toxic
NC(=S)n1nc(-c2ccc([N+](=O)[O-])cc2)c(/N=N/c2ccc(Cl)cc2)c1O,Active,Non-toxic
NC(=S)n1nc(-c2ccc([N+](=O)[O-])cc2)c(/N=N/c2cccnc2)c1O,Active,Non-toxic
